Assay results of several laboratories.
Each line is one published result; the experiments were not run side by side.
Target: Mitogen-activated protein kinase kinase kinase 4 (MAP3K4, Homo sapiens, UniProt Q9Y6R4)

SMILES | effect on | method | tested at | remaining binding
C[C@@H]1CN(c2cc(-c3n[nH]c4ccc(OC5(C)CC5)cc34)ncn2)C[C@H](C)O1 | cell-free assay | competition with immobilised ligand | 0.1 µM | 100%
O=C(NCCCN1CCOCC1)c1ccc(Nc2ncc(Cl)c(-c3ccc(Cl)s3)n2)cc1 | binding | competition with immobilised ligand | 1 µM | 54%
c1cnn2ncc(-c3ccnc(N4CCC45COC5)n3)c2c1 | binding | – | 1 µM | 97%
CCC(=O)N[C@H]1CC[C@@H](C(=O)N(C)c2ccc(-c3nc4ccccc4o3)cc2)C1 | cell-free assay | competition with immobilised ligand | 1 µM | 100%
O=C(NCC1CCOCC1)c1n[nH]cc1NC(=O)c1c(F)cccc1F | binding | competition with immobilised ligand | 1 µM | 100%
CC1=C(C#N)C(c2ccc3c(c2)c(NC(=O)c2ccccc2C)nn3C)C(C#N)=C(C)N1 | cell-free assay | competition with immobilised ligand | 1 µM | 84%
COc1cnc(Nc2cccc(S(N)(=O)=O)c2)nc1N1CCN(c2ccccc2)CC1 | binding | competition with immobilised ligand | 1 µM | 100%
CC(C)(C)c1ccc(-c2nc(CBr)nn2-c2cccc(O)c2)cc1 | cell-free assay | competition with immobilised ligand | 10 µM | 91%
O=C(c1ccc(Nc2ncc(Cl)c(-c3cc4ccccc4s3)n2)cc1)N1CCC(N2CCCC2)CC1 | binding | competition with immobilised ligand | 1 µM | 33%
Nc1ncc2c(n1)-c1c([nH]c3ccc(C#CC4CC4)cc13)CCCC2 | binding | competition with immobilised ligand | 1 µM | 92%
O=C(O)[C@H]1[C@H](Cn2nnc3ccccc3c2=O)CC[C@@H]1C(=O)c1ccc(OCCC2CCOCC2)cc1 | cell-free assay | competition with immobilised ligand | 1 µM | 100%
COc1cnc(Nc2cccc(S(N)(=O)=O)c2)nc1N1CCN(c2ccccc2)C(=O)C1 | binding | competition with immobilised ligand | 1 µM | 100%
F[C@@H]1CCN(c2nccc(-c3cnn4ncccc34)n2)C1 | binding | – | 1 µM | 78%
COc1ncc2cc3ccccc3nc2c1C#N | cell-free assay | competition with immobilised ligand | 5 µM | 91%
CN(C)C(=O)Cn1cc(-c2nc([C@@](C)(c3ccc(-c4cnc(N)nc4)cc3)C3CC3)no2)cn1 | cell-free assay | competition with immobilised ligand | 1 µM | 91%
C=CC(=O)N1CCC(C(=O)NCC(=O)N2CCN(c3nc(-c4cnc(N)nc4C(F)F)nc(N4CCOCC4)n3)CC2)CC1 | binding | competition with immobilised ligand | 1 µM | 100%
CN(C)c1nccc(-c2cnc3ncccn23)n1 | binding | – | 1 µM | 100%
C[C@@H](c1ccc(-n2cnc3c(N)ncnc32)cc1)N1CCc2nn(C)c(Cc3ccccc3)c2C1=O | binding | competition with immobilised ligand | 0.1 µM | 100%
Cc1nc(N2CC[C@@H](O)C2)ncc1-c1cc(C(F)(F)F)cc2[nH]ncc12 | binding | competition with immobilised ligand | 1 µM | 100%
CN(C)c1ncc(F)c(-c2cnn3ncccc23)n1 | binding | – | 1 µM | 100%
C[C@@H]1CN(c2ccc3ncc(-c4ccc5[nH]nc(C6CC6)c5c4)n3n2)C[C@H](C)O1 | binding | competition with immobilised ligand | 0.5 µM | 100%
O=C(c1ccc(Nc2ncc(Cl)c(-c3ccc(Cl)s3)n2)cc1)N1CCC(N2CCCC2)CC1 | binding | competition with immobilised ligand | 1 µM | 61%
COc1ccc2c(O[C@@H]3C[C@H]4C(=O)N[C@]5(C(=O)O)CC5/C=C\CCCCC[C@H](NC(=O)OC5CCCC5)C(=O)N4C3)cc(-c3csc(NC(=O)C(C)C)n3)nc2c1C (stereo partly drawn) | cell-free assay | competition with immobilised ligand | 1 µM | 74%
N[C@@H]1CCN(c2nccc(-c3cnn4ncccc34)n2)C1 | binding | – | 1 µM | 100%
